Test results from ChEMBL document CHEMBL1157105, “Semisynthesis of natural flavones inhibiting tubulin polymerization, from hesperidin” (J Nat Prod, 2010).

Legend:
[1] = Inhibition of sheep brain tubulin polymerization after 15 mins by turbidimetry; set-up: species or system Ovis aries
How it was run: (§1)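 Sheep brain microtubule protein purified by two 37 °C/0 °C assembly–disassembly cycles in 100 mM MES pH 6.6, 1 mM EGTA, 0.5 mM MgCl2. Compound in DMSO (1 µL) added to 150 µL microtubule solution, then incubated 37 °C 10 min and 0 °C 5 min. Polymerization rate read by turbidity at 350 nm. Reported as % inhibition at ~2.5 × 10^-3 M or IC50; deoxypodophyllotoxin reference, ratio IC50 compound/IC50 DPPT.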

Ovis aries [2] = species: Ovis aries; assay: Ratio of compound IC50 to DPPT IC50 for sheep brain tubulin polymerization; how it was run: as §1
KB [3] = assay: Cytotoxicity against human KB cells after 72 hrs by MTS assay; assay type: functional, cell-based
How it was run: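 KB cells grown in D-MEM with 10% fetal calf serum under 5% CO2. Seeded at 600 cells/well and dosed 24 h later with DMSO solutions from 0.5 nM to 10 µM (1% DMSO final; vehicle controls). After 72 h, MTS added for 3 h at 37 °C and A490 read, in triplicate. % inhibition = (1 − OD treated/OD control) × 100; IC50 derived.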

HL-60 [4] = assay: Induction of apoptosis in human HL60 cells assessed as increase in caspase 3/7 activation at 500 nM after 48 hrs by fluorescence assay relative to control; assay type: functional
How it was run: (§2)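 HL60 cells grown in complete RPMI, seeded at 20 000 cells/well and treated with DMSO-dissolved compound. Vehicle controls; 1 µM doxorubicine positive control. Fluorescence (ex 360/em 465 nm) followed over 3 h. Reported as fold caspase 3/7 activation over control.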

KB [5] = assay: Cytotoxicity against human KB cells at 1 uM after 72 hrs by MTS assay
Ovis aries [6] = species: Ovis aries; assay: Inhibition of sheep brain tubulin polymerization at 2.5 mM after 15 mins by turbidimetry; how it was run: as §1
HL-60 [7] = assay: Induction of apoptosis in human HL60 cells assessed as increase in caspase 3/7 activation at 50 nM after 48 hrs by fluorescence assay relative to control; assay type: functional; how it was run: as §2

IC50 [1] | Ratio IC50 (Ovis aries [2]) | inhibition (Ovis aries [6]) | Structure (SMILES) | IC50 (KB [3]) | fold change (FC) (HL-60 [4]) | Activity (KB [5]) | fold change (FC) (HL-60 [7])
19000 nM | 6.8 |  | COc1ccc(-c2oc3cc(OC)c(OC)c(O)c3c(=O)c2OC)cc1O [CASTICIN] | 97 nM | 5.3 |  | 
 |  | 0% | COc1ccc(-c2oc3c(OC)c(OC)cc(O)c3c(=O)c2OC)cc1O |  |  | 9% | 
 |  | 0% | COc1ccc(-c2oc3c(N(C)C)c(OC)c(OC)c(O)c3c(=O)c2OC)cc1O |  |  | 40% | 
 |  | 0% | COc1cc(O)c2c(=O)c(OC)c(-c3ccc(OC)c(O)c3)oc2c1 [AYANIN] |  |  | 3% | 

More lines, now with the values behind:

Structure (SMILES) | IC50 [1] | Ratio IC50 (Ovis aries [2]) | inhibition (Ovis aries [6]) | IC50 (KB [3]) | fold change (FC) (HL-60 [4]) | Activity (KB [5]) | fold change (FC) (HL-60 [7])
COc1ccc(-c2oc3c(OC)c(OC)c(OC)c(O)c3c(=O)c2OC)cc1O | 1300 nM | 0.46 |  | 8 nM |  |  | 6.9
COc1ccc(-c2oc3c(OC)c(O)c(OC)c(O)c3c(=O)c2OC)cc1O | 14000 nM | 5 |  |  |  | 10% | 
COc1ccc(-c2oc3c(Br)c(OC)c(Br)c(O)c3c(=O)c2OC)cc1O |  |  | 36% | 404 nM |  |  | 3.2
